Compound activity deposited in PubChem BioAssay by The Scripps Research Institute Molecular Screening Center.
Rows were chosen to be rich in hits. Some 3.9% of all compounds tested hit in one or more screens of this group.
TAAR1 antag: human TAAR1 antagonists, primary screen, Fluo-8 calcium fluorescence, CHO RD-HGA16 cells. Trace amine-associated receptor 1 (Homo sapiens), Q96RJ0. antagonist. inhibition, % at 3 µM. 360,000 compounds, 1.5% hits. AID 624466, 2012;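 active means inhibition above a per-plate cutoff, the mean inhibition of test compounds on that plate plus 3 SD, cut at about 49% in these data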
Target sequence (Q96RJ0 whole entry, looked up): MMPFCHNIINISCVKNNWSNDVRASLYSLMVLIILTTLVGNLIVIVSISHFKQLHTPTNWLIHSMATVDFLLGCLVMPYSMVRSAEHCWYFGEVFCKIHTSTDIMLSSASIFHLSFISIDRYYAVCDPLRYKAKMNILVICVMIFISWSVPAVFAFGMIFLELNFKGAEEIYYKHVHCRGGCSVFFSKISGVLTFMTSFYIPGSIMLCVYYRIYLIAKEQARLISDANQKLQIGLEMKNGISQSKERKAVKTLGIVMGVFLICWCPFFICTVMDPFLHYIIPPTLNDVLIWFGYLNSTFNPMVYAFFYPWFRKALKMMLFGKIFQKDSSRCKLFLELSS
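System: CHO RD-HGA16 cells bearing hTAAR1. Reagent: EC80 β-phenethylamine stimulus. Schedule: seeding 17-24 h prior, 75-min 37 °C, 30-min RT dye loading. Signal: Fluo-8 intracellular calcium dye fluorescence, real-time kinetic reads. Read-out: % inhibition from peak post-agonist over basal fluorescence ratio. Benchmarks: vehicle wells and EC80 agonist wells. Replicates: n of 1.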
CHO parental Ca: ATP-evoked calcium signal inhibitors, parental CHO, primary screen, counter-screen for OX1R antagonist project, cell-based, fluorescence, Fluo-8 calcium dye; parental CHO-K1, ATP-induced calcium, Fluo-8 fluorescence; inhibition, % at 5.6 µM; 330,000 compounds, 0.63% hits;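 active means inhibition above that plate's mean sample inhibition plus 3 SD, cut at about 26% in these data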
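material = parental CHO cells | also added = ATP as calcium-mobilizing challenge | dosing = single point at 5.6 µM | detection = intracellular calcium via Fluo-8 no-wash fluorescent dye | read-out = % inhibition | benchmarks = low control ATP plus DMSO, high control DMSO only | repeats = one well per compound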
OX1R antag-1: antagonists of human orexin 1 receptor (OX1R); inhibition, % at 6.6 µM; OX1R-expressing cells, FRET antagonist read-out; 330,000 compounds, 1.8% hits; Orexin/Hypocretin receptor type 1 (Homo sapiens), O43613; AID 485270, 2010; in the data active means inhibition mostly above about 38%, no sharp cut-off; inactive means mostly below about 40%
Target sequence (O43613 whole entry, looked up): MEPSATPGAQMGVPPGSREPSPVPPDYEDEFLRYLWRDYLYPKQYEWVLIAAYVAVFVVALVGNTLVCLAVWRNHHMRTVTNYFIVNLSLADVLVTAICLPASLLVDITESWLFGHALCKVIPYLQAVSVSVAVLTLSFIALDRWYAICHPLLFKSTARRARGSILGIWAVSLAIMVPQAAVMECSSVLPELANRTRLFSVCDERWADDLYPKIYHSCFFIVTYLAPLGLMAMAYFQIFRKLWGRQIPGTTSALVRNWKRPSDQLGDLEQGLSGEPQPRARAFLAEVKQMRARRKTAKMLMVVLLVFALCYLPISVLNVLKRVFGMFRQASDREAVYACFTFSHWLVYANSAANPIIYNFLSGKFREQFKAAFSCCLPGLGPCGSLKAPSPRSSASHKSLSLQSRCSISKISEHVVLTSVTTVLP
TAAR1 ag: human TAAR1 agonists, primary screen, Fluo-8 calcium fluorescence, CHO RD-HGA16 cells. Trace amine-associated receptor 1 (Homo sapiens), Q96RJ0. vehicle wells 0%, saturating PEA agonist 100%. activation, % at 3 µM. 360,000 compounds, 0.99% hits. AID 624467, 2012;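 active means activation above the mean activation of all test compounds in the run plus 3 SD, cut at about 38% in these data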
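Benchmarks: low control DMSO, high control PEA (EC100); System: CHO RD-HGA16 cells carrying human TAAR1 plus Gα16; Detection: Fluo-8 fluorescence, 5 s baseline then 140 s kinetic read; Schedule: 17-24 h plating, Fluo-8 75 min 37 °C, 30 min RT; Read-out basis: % activation from peak over basal fluorescence ratio, DMSO-to-PEA scaled.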
OX1R antag-2: OX1R (HCRTR1) antagonists, primary screen, fluorescence, CHO/OX1R cells, Fluo-8 calcium, orexin A; Orexin/Hypocretin receptor type 1 (Homo sapiens), O43613; Fluo-8 calcium fluorescence; inhibition, % at 5 µM; 330,000 compounds, 0.43% hits; AID 434989, 2010;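 active means inhibition above its plate's threshold, mean inhibition of all tested compounds on the plate plus 3 SD, cut at about 37% in these data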
Of the large screens only hits and unclear results are named; the others gave an inactive call.

CCOc1ccccc1NC(=O)CSc1nnc(CNC(=O)c2c(F)cccc2Cl)o1	none
Cc1cccn2c(=O)c3cc(C(=O)NCC4CCCO4)c(=N)n(CCN4CCOCC4)c3nc12 (centres undefined)	OX1R antag-1 162
Cc1ccc(C(=O)OCC(=O)NC(=O)NCc2ccccc2)cc1C	TAAR1 antag 50
O=C1c2cccc(O)c2C(=O)c2c(O)cc(CO)cc21	OX1R antag-1 48.1 (no result: TAAR1 antag, TAAR1 ag)
CCN(CC)c1ccc2c(c1)CCCN2	OX1R antag-1 85 (no result: TAAR1 antag, TAAR1 ag)
COc1ccc(OC)c2c1C(=O)C(Cl)=C(Cl)C2=O	TAAR1 antag 70.9, CHO parental Ca 74.6, OX1R antag-1 104.2, OX1R antag-2 68.8
COc1ccc(CNc2nc3ccccc3n2C)c(OC)c1	none
CCNC(=O)c1cc2c(c(-c3cccc(-c4ccccc4F)c3)n1)[C@@H](CCO)N(C(=O)CC1CC1)C2	none (no result: CHO parental Ca, OX1R antag-1, OX1R antag-2)
COc1ccc2cc3cc(C(=O)N4CCCCCC4)oc3nc2c1	OX1R antag-1 57 (no result: TAAR1 antag, TAAR1 ag)
COc1cccc(NC(=O)COc2cccc(-n3cnnn3)c2)c1	none
O=C(NCCc1ccc(F)cc1)C(=O)NCC1CCCN1S(=O)(=O)c1cccs1 (centres undefined)	TAAR1 antag 61, OX1R antag-1 69
COC(=O)c1cccc(NC(=O)/C=C/c2cccc([N+](=O)[O-])c2)c1	none
COc1ccc(CC(=O)Nc2cccc(-c3csc(C)n3)c2)cc1	none
O=C(Nc1ccccc1Cl)c1ccc2c(=O)n3c(nc2c1)CCC3	none
O=C1N=C(N2C=CC(=C3C=CNC=C3)C=C2)/C(=C/N=NC(=O)c2ccccc2)S1	OX1R antag-1 80
Cc1ccc(OC(=O)N(C)C[C@H]2OCc3cn(nn3)CCCC(=O)N([C@@H](C)CO)C[C@@H]2C)cc1	none (no result: CHO parental Ca, OX1R antag-1, OX1R antag-2)
CCN(c1ccccc1)S(=O)(=O)c1ccc(C(=O)Nc2ccncc2)cc1	none
COc1cc(C2c3cc4c(cc3OC(C)(N3CCCC3)C2C)OCO4)cc(OC)c1OC (centres undefined)	none (no result: CHO parental Ca, OX1R antag-1, OX1R antag-2)
O=C(O)c1ccc(C(S(=O)(=O)c2ccccc2)S(=O)(=O)c2ccccc2)cc1	none (no result: CHO parental Ca, OX1R antag-1, OX1R antag-2)
Nc1cc(Nc2ccccc2)c2nonc2c1[N+](=O)[O-]	none
O=[N+]([O-])c1cc(S(=O)(=O)Nc2cccc(C(F)(F)F)c2)ccc1-n1nnc2ccccc21	CHO parental Ca 43, OX1R antag-1 88, OX1R antag-2 45
CC(C)(C)c1ccc(C(=O)Nc2ccc(O)c3c(=O)cc(-c4ccccc4Cl)oc23)cc1	none
CC(=O)c1sc(N/N=C\c2ccc(N(C)C)cc2)nc1C	OX1R antag-1 57.5
CN1CCN(c2nc(-c3ccc(Cl)cc3)nc3ccccc23)CC1	none (no result: CHO parental Ca, OX1R antag-1, OX1R antag-2)
COc1ccc(CN2C[C@@H](CO)O[C@@H](n3cnc4c(N5CCOCC5)ncnc43)C2)cc1	none (no result: CHO parental Ca, OX1R antag-1, OX1R antag-2)
OC(CN(c1ccccc1)c1ccccc1)Cn1cnc2ccccc21 (centres undefined)	TAAR1 antag 57
CN(C)S(=O)(=O)c1ccc(/C(O)=C2/C(=O)C(=O)N(CCCN3CCOCC3)C2c2ccncc2)cc1 (centres undefined)	OX1R antag-1 72.6
O=C(O)c1ccc(NC(=S)NCc2ccccc2)cc1	none
Cc1cc(C(=O)CSc2nc3ccccc3c(=O)[nH]2)c(C)n1CC1CCCO1 (centres undefined)	CHO parental Ca 60.0
COc1ccc(S(=O)(=O)N2CCOC2CNC(=O)C(=O)NCCc2ccccc2OC)cc1C (centres undefined)	none
COc1ccccc1-c1nnc(-c2ccc(C)cc2)o1	none
COc1ccc(Sc2cccc3c2S(=O)(=O)N(C2CC2)C[C@@H](COCc2ccccc2)O3)cc1OC	none (no result: CHO parental Ca, OX1R antag-1, OX1R antag-2)
Cc1ccccc1NS(=O)(=O)c1cccc(-c2nnc(-c3ccccc3)o2)c1	OX1R antag-1 40.4
CCOC(=O)Cc1csc(SCn2nnc3ccccc3c2=O)n1	none
COc1cc(OC)cc(C2=Cc3ccc(OC)cc3C(CC(C)=O)N2c2ccc(C#CCCO)cc2)c1 (centres undefined)	none (no result: CHO parental Ca, OX1R antag-1, OX1R antag-2)
CCOc1cccc(C(=O)Nc2nc(-c3ccc(S(=O)(=O)N4CCOCC4)cc3)cs2)c1	TAAR1 antag 53
Cc1ccc(C(=O)N2NC(c3ccc(F)cc3)C3C(=O)N(c4ccc(C)c(C)c4)C(=O)C32)cc1 (centres undefined)	TAAR1 ag 38
O=C1CS/C(=N/N=C/c2ccc(OS(=O)(=O)c3ccccc3)cc2)N1	OX1R antag-1 70
COc1ccc(NC(=O)CN(C)C(=O)c2cccc(S(=O)(=O)N3CCN(c4ccc(F)cc4)CC3)c2)cc1	none (no result: CHO parental Ca, OX1R antag-1, OX1R antag-2)
CCN(CC(=O)Nc1ccc(NC(C)=O)cc1)C(=O)c1c(C)nn(-c2ccc(F)cc2)c1Cl	TAAR1 antag 53.6
Cc1cccc(-n2c(SCC(=O)N3CCCC3)nc3n[nH]c(C)c3c2=N)c1	OX1R antag-1 36
COc1ccc(C(=O)/C=C2\Sc3ccccc3N2C)cc1	none
Cc1cc2c(cc1S(=O)(=O)N1CCN(c3ccc(Cl)cc3)CC1)OCCN2C	none
CN(C)Cc1c(O)ccc2c(-c3ccccc3)cc(=O)oc12	none
C=CCN1C(=O)[C@]2(OCCC=C[C@H]2C)c2cc(OC)ccc21	none (no result: CHO parental Ca, OX1R antag-1, OX1R antag-2)
CCS(=O)(=O)c1ncc(Cl)c(C(=O)Nc2ccc(S(=O)(=O)N(C)c3ccccc3)cc2)n1	TAAR1 antag 56, CHO parental Ca 52, OX1R antag-1 46, OX1R antag-2 51
CCN=C1NN=C(c2cc(C)n(Cc3ccco3)c2C)CS1	none
COc1cc2sc3cc(NCc4ccc(C)o4)ccc3c(=O)c2cc1OC	OX1R antag-1 45
COc1ccc(-c2nc(-c3ccccc3)c(-c3cccs3)[nH]2)cc1OC	none
C=CC[C@H]1CC(C)=C[C@H](CC=C)N1C(=O)c1cc(COc2ccccc2SC)on1	TAAR1 antag 52.8, CHO parental Ca 44.4
C/C(=N\Nc1nc(C)c(C)s1)c1ccc([N+](=O)[O-])cc1	none
CN(c1ccccc1)S(=O)(=O)c1ccc(NC(=O)c2ccc(-c3ccccc3)cc2)cc1	none
COc1ccccc1OCC(=O)Nc1oc(-c2ccccc2)c(-c2ccccc2)c1C#N	OX1R antag-1 50
Cc1ccc([C@@H]2CC=C(C(=O)O)[C@H](c3ccccc3)N2S(=O)(=O)c2ccccc2C)cc1	OX1R antag-1 54
COCCN(CC(=O)Nc1cccc(C)c1C)C(=O)c1cc(-c2cccs2)nn1-c1ccccc1	TAAR1 antag 51
Cc1ccc(C)n1-n1c(C)nc2sc(-c3ccccc3)cc2c1=O	CHO parental Ca 39
NS(=O)(=O)c1ccc(CCNC(=O)COC(=O)c2ccc([N+](=O)[O-])o2)cc1	OX1R antag-1 44
